Source: PubChem
Only some compounds are listed: those with a hit (about 3.1% of all), similar ones and a draw of the others.
PolyA inhibitor – blocks polyadenylation in yeast reporter cells; AID 1875; 300,000 compounds, 0.02% hits; activity score, % at 12 µM; S. cerevisiae SKY197-pL101 polyadenylation reporter, beta-gal luminescence; efflux-impaired pdr1/pdr3 knockout yeast; score 100 = 6 SD above DMSO;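 active = lowest replicate activity score at least 50, where 100 means six control SD above control mean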;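 note: yeast exposed to compound for 9 h at 30 °C; higher score means more reporter readthrough which indicates perturbed polyadenylation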
CSC inhib – blocks cancer stem cells; cancer stem cell-like cells viability, luminescence; inhibition, % at 7.5 µM; 300,000 compounds, 1.1% hits; AID 2717; in the data active = inhibition above about 75%; tested in HMLE shEcad cells
Calb FLC – C. albicans growth modulation with fluconazole. C. albicans CaCi-2 (fluconazole-resistant clinical isolate) + fluconazole, Alamar Blue growth, 48 h. growth inhibition, % (concentration not given with the values). 300,000 compounds, 0.57% hits;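 active = growth inhibition above about 58% in most replicates, limit read from the data, passing the limit was not always enough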;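 note: all wells also contain fluconazole at 8 µg/ml as a sub-toxic cotreatment; 0% = median of DMSO wells and 100% = median of geldanamycin control wells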
Beta apoptosis – beta cell apoptosis inhibition. INS-1E cytokine-induced death, ATP luminescence, 48 h; percent of positive-control rescue, neutral wells zero. protection from apoptosis, % (no concentration beside the values). 300,000 compounds, 0.8% hits;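 active = Every replicate reaches about 75%, or at least half do and their mean reaches it too, limit read from the data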;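 note: 0% = cytokine-treated negative control wells and 100% = positive control rescue; higher means more ATP so stronger rescue from cytokine killing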
T cruzi repl – T. cruzi replication inhibition; inhibition, % (concentration not given with the values); T. cruzi beta-gal in NIH3T3, luminescence, 90 h; 300,000 compounds, 1.4% hits;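 active = mean inhibition across valid replicates above about 55%, limit read from the data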;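 note: signal also drops with host cell toxicity which is not excluded here; 0% = plate median of DMSO wells and 100% = zero luminescence signal; higher percent means less beta-gal luminescence so fewer parasites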
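assay system = mouse NIH/3T3 fibroblasts infected with β-gal-expressing T. cruzi Tulahuen C4 | input = 5,000 NIH/3T3 host cells per well | buffer or medium = DMEM plus 2% FBS | timing = 3 h host attachment, then at least 90 h co-culture | measured by = GalScreen luminescence, 60 min | evaluation = luminescence reflecting intracellular parasite burden, expressed as percent inhibition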
HIF act – HIF pathway transcriptional activation; U2OS HRE-luciferase reporter, luminescence; normalized: DMSO 0%, desferrioxamine 100%; activation, % at 7.5 µM (by protocol); 300,000 compounds, 0.32% hits;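 active = mean activation of at least 10% of the iron chelator positive control signal, with at least half of replicates also reaching 10%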
* = called active by the depositor; ? = inconclusive; · = no result given.

SMILES	PolyA inhibitor	CSC inhib	Calb FLC	Beta apoptosis	T cruzi repl	HIF act
COc1ccc(Cc2nnc(SCC(=O)c3ccc4c(c3)NC(=O)CO4)o2)cc1	-8	8	4	-8	1	-1
CCOc1cc(CNCCO)cc(Br)c1OCc1ccc(Cl)cc1	-7	85*	-43	36	2	0
Cc1cc(C)cc(NC(=O)NCc2c(-c3ccccc3)noc2C)c1	6	-14	-6	2	-11	0
O=C(OCn1ncc(Cl)c(Cl)c1=O)c1ccc(C(F)(F)F)cc1	-37	·	106*	·	64*	0
COc1ccc(O)c(/C=N/NC(=O)c2c(C)nnn2-c2nonc2N)c1	9	·	63*	31	-1	2
CC(=O)C(c1ccccc1)C(c1ccccc1)C(C)[N+](=O)[O-] (stereo unspecified)	4	3	-7	-4	-2	0
CCOC(=O)N/N=C\c1ccc(-c2cc(Cl)ccc2Cl)o1	-5	10	14	-6	33	-1
O=C(/C=C/c1ccc(O)cc1)c1ccccc1	-27	39	1	-1	-1	4
Cc1ccc(S(=O)(=O)NCC(c2cccnc2)N2CCN(Cc3ccccc3)CC2)cc1 (stereo unspecified)	-13	8	0	-2	57*	-1
Cc1ccc(C(=O)N/C(=C\c2ccc(-c3cccc([N+](=O)[O-])c3)o2)C(=O)NCCCN(C)C)cc1	4	12	1	7	2	1
CC1=Nc2ccccc2/C1=C/c1sc(=N)n(-c2nccs2)c1O	-3	111*	-2	57	63*	0
O=C(CCNC(=O)c1ccc(Br)cc1)NNC(=O)c1ccccc1O	7	46	0	5	-4	1
CCCOc1ccc(C(=O)NC(=S)N2CCN(c3cc4c(cc3F)c(=O)c(C(=O)O)cn4CC)CC2)cc1	-1	·	-10	4	-31	-1
CC1(C)C(CSc2nc3ccccc3[nH]2)C1(Cl)Cl (stereo unspecified)	-2	13	9	-3	15	0
CN(C)CCCNC(=O)c1ccc(Cl)c(S(=O)(=O)N(C)c2ccccc2)c1	2	-12	-5	-2	65*	0
CCn1c(=S)sc2c(=O)n(CC(=O)Nc3ccc(C(C)=O)cc3)c(C)nc21	-8	-7	-6	0	7	0
CC(C)(C)c1ccc(C(=O)NNc2cc(N3CCOCC3)nc(N3CCOCC3)n2)cc1	-1	-4	-6	-1	17	-1
CCNc1nc(NC(C)(C)C)nc(N(CC)n2cnnc2)n1	-1	-11	-26	1	15	0
CCn1cc(C(=O)O)c(=O)c2cc(F)c(N/N=C/c3ccccc3[N+](=O)[O-])cc21	29	22	-19	97*	34	0
CCN(CC)c1ccc(NC(=O)COC(=O)/C=C/c2nc3ccccc3s2)cc1	8	-12	0	-2	5	-1
CCCCNC(=S)N(C)/N=C/c1ccc(F)cc1	1	11	-5	-3	-4	0
O=C(Nc1nc2ccc(S(=O)(=O)N3CCCC3)cc2s1)c1ccccn1	-18	33	38	36	64*	4
COc1ccc(CCC(=O)N2CCN(C3CCCCC3)CC2)cc1	-2	-7	-47	-3	62*	0
CC(C)c1cc(C(C)C)c(S(=O)(=O)N2c3ccccc3[C@]3(Br)C[C@H]4C(=O)N[C@@H](Cc5ccccc5)C(=O)N4[C@H]23)c(C(C)C)c1	-6	·	-1	·	55*	0
CCCCNc1nc(N)nc(-c2cc(Cl)ccc2O)n1	-43	·	61	-13	15	13*
SMILES	PolyA inhibitor	CSC inhib	Calb FLC	Beta apoptosis	T cruzi repl	HIF act
CC#CC[N+](C)(C)CCCCCCCC	11	4	-22	131*	-23	-1
O=C(NC(=S)N(CCO)Cc1ccccc1)c1ccc(F)cc1Cl	-10	-15	2	-1	-9	-1
COc1ccc(OC)c(C(=O)Nc2c(O)ccc3ccccc23)c1	-2	0	25	-2	3	1
CCCNC(=O)c1ccc(N2CCC3(CC2)CC(c2cccc(Br)c2)=NO3)c(NC(=O)c2ccccc2)c1	8	11	14	14	57*	0
CCc1ccc(S(=O)(=O)/N=C2\C=C(NS(=O)(=O)c3ccccc3)C(=O)c3ccccc32)cc1	3	·	35	·	-6	-24
CCOC(=O)N1C(=O)[C@@](c2ccc(Cl)cc2)(C(C)C)N1C(=O)OCC	-6	78*	-5	22	-23	3
CCn1c(=O)c(C(=O)NCCc2ccccc2)c(O)c2ccccc21	-2	95*	31	-2	22	0
CC[N+](C)(C)CC/C=C1/c2ccccc2Sc2ccc(Cl)cc21	-5	-8	20	4	16	0
COCCN(C(=S)Nc1ccc(Cl)cc1OC)C1CCN(C(C)=O)CC1	15	-1	-9	-6	-7	0
CN1CCc2c(sc(NC(=O)c3ccc(S(=O)(=O)N4CCc5ccccc54)cc3)c2C(N)=O)C1	0	82*	5	3	-5	-7
O=C(N/N=C/c1ccccc1)c1c(O)c2ccccc2[nH]c1=O	?	19	-4	124*	7	2
CC(=O)c1ccc(NC(=O)CSc2ccc(-c3ccc(-n4cccn4)cc3)nn2)cc1	-7	2	-1	·	4	0
O=C(CSc1ncc(-c2ccccc2)n1C1CCCC1)N1CCc2ccccc21	-28	6	-23	-3	64*	1
O=C(NCC1CC1)c1cc(-c2ccccc2)nn1CC1CC(c2cccc([N+](=O)[O-])c2)=NO1 (stereo unspecified)	0	-5	1	1	13	0
Cc1cccc(C)c1OCc1nc2ccccc2c(=O)n1/N=C/c1c[nH]c2ccccc12	-6	23	1	10	69*	0
O=C(NC1CCN(Cc2ccccc2)CC1)c1ccc(Cn2c(=S)[nH]c3ccc(N4CCOCC4)cc3c2=O)cc1	-3	·	-9	·	60*	2
O=C1CCCc2oc3c(c21)CCCC3	-9	·	4	-9	-15	0
COc1ccccc1NS(=O)(=O)c1ccc2ccccc2c1	-6	1	-10	-4	12	-2
CC(C)(C)c1ccc2c(c1)OC(C(=O)N/N=C/c1ccc([N+](=O)[O-])o1)CO2 (stereo unspecified)	-40	29	10	-5	60*	0
CC(C)(C)NC(=O)CN(C(=O)CNS(=O)(=O)c1ccc(Cl)cc1)c1ccc2c(c1)OCCO2	-3	10	-2	-2	11	0
O=C(C#Cc1ccccc1)Nc1ccc(F)cc1	-27	-3	-10	-1	-11	5
CC(C)(C)OC(=O)NCc1ccc(NC(=O)c2nc[nH]c2C(=O)NCCCNC(=O)c2[nH]cnc2C(=O)Nc2ccc(CNC(=O)OC(C)(C)C)cc2)cc1	·	114*	·	11	·	·
